Values after ≈ are worked out from the molar mass of the structure shown.
How the values were obtained:
Escherichia coli [1] = assay: Antimicrobial activity in Escherichia coli J53 strain; format: functional
In short: (§1)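 MICs were determined by Etest on Mueller-Hinton agar plates incubated at 37°C. Susceptibility was interpreted according to CLSI guidelines.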

Escherichia coli [2] = assay: Antimicrobial activity in Escherichia coli TOP10 hourbouring recombinant plasmid VIM-19 by Etest in presence of 4 ug/ml Tazobactam; format: functional
In short: (§2)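 Recombinant plasmids were carried in the TOP10 cloning host. The N215K variant was made by site-directed mutagenesis using pVIM-1 as PCR template. MIC by Etest on Mueller-Hinton agar at 37°C, with CLSI interpretation.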

Escherichia coli [3] = assay: Antimicrobial activity in Escherichia coli TOP10 strain in presence of 4 ug/ml Tazobactam; format: functional
In short: (§3)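 MIC by Etest on Mueller-Hinton agar plates at 37°C, with susceptibility interpreted per CLSI guidelines.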

Escherichia coli [4] = assay: Antimicrobial activity in Escherichia coli TOP10 strain; format: functional; in short: as §1
Escherichia coli [5] = assay: microbe, parasite or virus in culture; format: functional; settings: TOP10
Klebsiella pneumoniae [6] = assay: Antimicrobial activity in Klebsiella pneumoniae DIH-2 clinical isolate expressing beta-lactamase VIM-19 by Etest in presence of 4 ug/ml Tazobactam; format: functional
In short: (§4)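 MICs read by Etest on Mueller-Hinton agar incubated at 37°C. Susceptibility was categorized according to CLSI guidelines. Transconjugants were obtained in E. coli J53 by liquid mating at 37°C, with selection on agar containing amoxicillin (50 μg/ml) and azide (100 μg/ml).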

Escherichia coli [7] = assay: Antimicrobial activity in Escherichia coli J53 transconjugate with Escherichia coli DIH-1 expressing natural plasmid containing beta-lactamase VIM-19 in presence of 4 ug/ml Tazobactam; format: functional
In short: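 Transconjugant came from liquid mating-out at 37°C into azide-resistant J53, selected on agar with amoxicillin (50 μg/ml) plus azide (100 μg/ml). MIC by Etest on Mueller-Hinton agar at 37°C, with CLSI interpretation.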

Klebsiella pneumoniae [8] = assay: Antimicrobial activity in Klebsiella pneumoniae DIH-2 clinical isolate expressing beta-lactamase VIM-19 by Etest; format: functional
Escherichia coli [9] = assay: Antimicrobial activity in Escherichia coli TOP10 hourbouring recombinant plasmid VIM-4 by Etest in presence of 4 ug/ml Tazobactam; format: functional; in short: as §2
Escherichia coli [10] = assay: microbe, parasite or virus in culture; format: functional; settings: TOP10; remark: listed apart in the source
Escherichia coli [11] = assay: Antimicrobial activity in Escherichia coli DIH-1 expressing beta-lactamase VIM-19 by Etest in presence of 4 ug/ml Tazobactam; format: functional; in short: as §4
Escherichia coli [12] = assay: Antimicrobial activity in Escherichia coli J53 transconjugate with Escherichia coli DIH-1 expressing natural plasmid containing beta-lactamase VIM-19; format: functional
In short: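 Transconjugants came from liquid mating-out at 37°C with azide-resistant E. coli J53 as recipient, selected on agar with amoxicillin (50 μg/ml) plus azide (100 μg/ml). MICs were then read by Etest on Mueller-Hinton agar at 37°C and interpreted per CLSI.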

Escherichia coli [13] = assay: microbe, parasite or virus in culture; format: functional; settings: TOP10; remark: listed apart in the source
Escherichia coli [14] = assay: Antimicrobial activity in Escherichia coli TOP10 harbouring recombinant plasmid VIM-1-N215K by Etest in presence of 4 ug/ml Tazobactam; format: functional; in short: as §2
Escherichia coli [15] = assay: Antimicrobial activity in Escherichia coli TOP10 strain harbouring recombinant plasmid VIM-1 by Etest in presence of 4 ug/ml Tazobactam; format: functional; in short: as §2
Escherichia coli [16] = assay: Antimicrobial activity in Escherichia coli DIH-1 expressing beta-lactamase VIM-19 by Etest; format: functional; in short: as §4
Escherichia coli [17] = assay: Antimicrobial activity in Escherichia coli J53 strain in presence of 4 ug/ml Tazobactam; format: functional; in short: as §3
Escherichia coli [18] = assay: microbe, parasite or virus in culture; format: functional; settings: TOP10; remark: listed apart in the source
[19] = system: CC1(C)S[C@@H]2[C@H](NC(=O)Cc3ccccc3)C(=O)N2[C@H]1C(=O)O; assay: (§5) Hydrolytic activity of beta-lactamase VIM-1 expressed in Escherichia coli TOP10 by spectrophotometry
[20] = system: CC(C)(O/N=C(\C(=O)N[C@@H]1C(=O)N2C(C(=O)[O-])=C(C[n+]3ccccc3)CS[C@H]12)c1csc(N)n1)C(=O)O; assay: as §5
[21] = system: CO[C@@]1(NC(=O)Cc2cccs2)C(=O)N2C(C(=O)O)=C(COC(N)=O)CS[C@@H]21; assay: as §5
[22] = system: CCN1CCN(C(=O)N[C@@H](C(=O)N[C@@H]2C(=O)N3[C@@H]2SC(C)(C)[C@@H]3C(=O)O)c2ccccc2)C(=O)C1=O; assay: as §5
[23] = system: CO/N=C(\C(=O)N[C@@H]1C(=O)N2C(C(=O)O)=C(COC(C)=O)CS[C@H]12)c1csc(N)n1; assay: as §5
[24] = system: C[C@@H](O)[C@H]1C(=O)N2C(C(=O)O)=C(S[C@@H]3CN[C@H](C(=O)N(C)C)C3)[C@H](C)[C@H]12; assay: as §5
[25] = system: CC1(C)S[C@@H]2[C@H](NC(=O)Cc3ccccc3)C(=O)N2[C@H]1C(=O)O; assay: (§6) Ratio of Kcat to Km for beta-lactamase VIM-1 expressed in Escherichia coli TOP10 by spectrophotometry
[26] = system: CC(C)(O/N=C(\C(=O)N[C@@H]1C(=O)N2C(C(=O)[O-])=C(C[n+]3ccccc3)CS[C@H]12)c1csc(N)n1)C(=O)O; assay: as §6
[27] = system: CO[C@@]1(NC(=O)Cc2cccs2)C(=O)N2C(C(=O)O)=C(COC(N)=O)CS[C@@H]21; assay: as §6
[28] = system: CCN1CCN(C(=O)N[C@@H](C(=O)N[C@@H]2C(=O)N3[C@@H]2SC(C)(C)[C@@H]3C(=O)O)c2ccccc2)C(=O)C1=O; assay: as §6
[29] = system: CO/N=C(\C(=O)N[C@@H]1C(=O)N2C(C(=O)O)=C(COC(C)=O)CS[C@H]12)c1csc(N)n1; assay: as §6
[30] = system: C[C@@H](O)[C@H]1C(=O)N2C(C(=O)O)=C(S[C@@H]3CN[C@H](C(=O)N(C)C)C3)[C@H](C)[C@H]12; assay: as §6
[31] = system: CC1(C)S[C@@H]2[C@H](NC(=O)Cc3ccccc3)C(=O)N2[C@H]1C(=O)O; assay: (§7) Ratio of Kcat to Km for beta-lactamase VIM-19 expressed in Escherichia coli TOP10 by spectrophotometry
In short: (§8)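 Enzyme came from E. coli TOP10 (pVIM-19) grown overnight at 37°C in Trypticase soy broth with amoxicillin (100 μg/ml) and kanamycin (30 μg/ml). The sonicated, cleared extract was purified on Q-Sepharose with a 0–1 M NaCl gradient, in Bis-Tris then cacodylate pH 6.5 buffers.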

[32] = system: CC(C)(O/N=C(\C(=O)N[C@@H]1C(=O)N2C(C(=O)[O-])=C(C[n+]3ccccc3)CS[C@H]12)c1csc(N)n1)C(=O)O; assay: as §7; in short: as §8
[33] = system: CO[C@@]1(NC(=O)Cc2cccs2)C(=O)N2C(C(=O)O)=C(COC(N)=O)CS[C@@H]21; assay: as §7; in short: as §8
[34] = system: C[C@@H](O)[C@H]1C(=O)N2C(C(=O)O)=C(S[C@@H]3CN[C@H](C(=O)Nc4cccc(C(=O)O)c4)C3)[C@H](C)[C@H]12; assay: as §7; in short: as §8
[35] = system: CCN1CCN(C(=O)N[C@@H](C(=O)N[C@@H]2C(=O)N3[C@@H]2SC(C)(C)[C@@H]3C(=O)O)c2ccccc2)C(=O)C1=O; assay: as §7; in short: as §8
[36] = system: CO/N=C(\C(=O)N[C@@H]1C(=O)N2C(C(=O)O)=C(COC(C)=O)CS[C@H]12)c1csc(N)n1; assay: as §7; in short: as §8
[37] = system: C[C@@H](O)[C@H]1C(=O)N2C(C(=O)O)=C(S[C@@H]3CN[C@H](C(=O)N(C)C)C3)[C@H](C)[C@H]12; assay: as §7; in short: as §8
[38] = system: CC1(C)S[C@@H]2[C@H](NC(=O)Cc3ccccc3)C(=O)N2[C@H]1C(=O)O; assay: (§9) Hydrolytic activity of beta-lactamase VIM-19 expressed in Escherichia coli TOP10 by spectrophotometry; in short: as §8
[39] = system: CC(C)(O/N=C(\C(=O)N[C@@H]1C(=O)N2C(C(=O)[O-])=C(C[n+]3ccccc3)CS[C@H]12)c1csc(N)n1)C(=O)O; assay: as §9; in short: as §8
[40] = system: CO[C@@]1(NC(=O)Cc2cccs2)C(=O)N2C(C(=O)O)=C(COC(N)=O)CS[C@@H]21; assay: as §9; in short: as §8
[41] = system: C[C@@H](O)[C@H]1C(=O)N2C(C(=O)O)=C(S[C@@H]3CN[C@H](C(=O)Nc4cccc(C(=O)O)c4)C3)[C@H](C)[C@H]12; assay: as §9; in short: as §8
[42] = system: CCN1CCN(C(=O)N[C@@H](C(=O)N[C@@H]2C(=O)N3[C@@H]2SC(C)(C)[C@@H]3C(=O)O)c2ccccc2)C(=O)C1=O; assay: as §9; in short: as §8
[43] = system: CO/N=C(\C(=O)N[C@@H]1C(=O)N2C(C(=O)O)=C(COC(C)=O)CS[C@H]12)c1csc(N)n1; assay: as §9; in short: as §8
[44] = system: C[C@@H](O)[C@H]1C(=O)N2C(C(=O)O)=C(S[C@@H]3CN[C@H](C(=O)N(C)C)C3)[C@H](C)[C@H]12; assay: as §9; in short: as §8

With `CCN1CCN(C(=O)N[C@@H](C(=O)N[C@@H]2C(=O)N3[C@@H]2SC(C)(C)[C@@H]3C(=O)O)c2ccccc2)C(=O)C1=O` [PIPERACILLIN] the MIC (Escherichia coli [1]) was 1 µg/mL (≈ 1.93 µM), the MIC (Escherichia coli [2]) was 256 µg/mL and the MIC (Escherichia coli [3]) was 1 µg/mL. The MIC (Escherichia coli [4]) was 1 µg/mL (≈ 1.93 µM), the MIC (Escherichia coli [5]) was 256 µg/mL (≈ 495 µM) and the MIC (Klebsiella pneumoniae [6]) was > 512 µg/mL. For the same compound, the MIC (Escherichia coli [7]) was 256 µg/mL, the MIC (Klebsiella pneumoniae [8]) was > 512 µg/mL and the MIC (Escherichia coli [9]) was 256 µg/mL. The MIC (Escherichia coli [10]) was 256 µg/mL (≈ 495 µM), the MIC (Escherichia coli [11]) was > 512 µg/mL and the MIC (Escherichia coli [12]) was 256 µg/mL (≈ 495 µM). It also gave an MIC (Escherichia coli [13]) of 256 µg/mL (≈ 495 µM), an MIC (Escherichia coli [14]) of 256 µg/mL and an MIC (Escherichia coli [15]) of 256 µg/mL. The MIC (Escherichia coli [16]) was > 512 µg/mL, the MIC (Escherichia coli [17]) was 1 µg/mL and the MIC (Escherichia coli [18]) was 256 µg/mL (≈ 495 µM).
In the case of `CC1(C)S[C@@H]2[C@H](NC(=O)[C@H](C(=O)O)c3ccsc3)C(=O)N2[C@H]1C(=O)O` [TICARCILLIN], the MIC (Escherichia coli [1]) is reported as 4 µg/mL (≈ 10.4 µM), the MIC (Escherichia coli [4]) is reported as 4 µg/mL (≈ 10.4 µM) and the MIC (Escherichia coli [5]) is reported as > 512 µg/mL. For the same compound, the MIC (Klebsiella pneumoniae [8]) was > 512 µg/mL, the MIC (Escherichia coli [10]) was > 512 µg/mL and the MIC (Escherichia coli [12]) was > 512 µg/mL. For the same compound, the MIC (Escherichia coli [16]) was > 512 µg/mL.
“BlaVIM-1 (Escherichia coli) (from UniProt Q8GDC1)” showed a Km [19] of 850 µM, a Km [20] of 800 µM and a kcat [20] of 60 s⁻¹. The Km [21] was 130 µM, the Km [22] was 3500 µM and the Km [23] was 250 µM. The Km [24] was 50 µM, the kcat/Km [25] was 50000 M⁻¹ s⁻¹ and the kcat/Km [26] was 100000 M⁻¹ s⁻¹. For the same compound, the kcat/Km [27] was 200000 M⁻¹ s⁻¹, the kcat/Km [28] was 500000 M⁻¹ s⁻¹ and the kcat/Km [29] was 700000 M⁻¹ s⁻¹. For the same compound, the kcat/Km [30] was 300000 M⁻¹ s⁻¹.
With “Metallo-beta-lactamase VIM-19 (Escherichia coli) (from UniProt D2D9J0)” the kcat/Km [31] was 5e+06 M⁻¹ s⁻¹, the kcat/Km [32] was 20000 M⁻¹ s⁻¹ and the kcat/Km [33] was 500000 M⁻¹ s⁻¹. It also gave a kcat/Km [34] of 100000 M⁻¹ s⁻¹, a kcat/Km [35] of 4e+06 M⁻¹ s⁻¹ and a kcat/Km [36] of 3e+07 M⁻¹ s⁻¹. For the same compound, the kcat/Km [37] was 2e+06 M⁻¹ s⁻¹, the Km [38] was 300 µM and the kcat [38] was 1300 s⁻¹. For the same compound, the Km [39] was > 1000 µM, the kcat [39] was > 20 s⁻¹ and the Km [40] was 60 µM. For the same compound, the kcat [40] was 30 s⁻¹, the Km [41] was 200 µM and the kcat [41] was 15 s⁻¹. It also gave a kcat [42] of 860 s⁻¹, a Km [43] of 30 µM and a kcat [43] of 900 s⁻¹. For the same compound, the Km [44] was 15 µM.
